Source: ChEMBL document CHEMBL1144532, “Antiprotozoal and antimicrobial activities of O-alkylated and formylated acylphloroglucinols” (Bioorg Med Chem, 2007)
Converted amounts (≈) assume the structure as drawn. The source made the active and inactive calls. No cut-off for these calls is given here.

Experiments:
[1] = test system: Leishmania donovani; assay: Antileishmanial activity against Leishmania donovani promastigotes after 48 hrs by Alamar blue assay; format: functional, organism-based
Summary of the method: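 L. donovani promastigotes grown in RPMI 1640 + 10% fetal calf serum at 26 °C; 3-day culture diluted to 5 × 10^5/mL, drug dilutions made directly in suspension, 48 h at 26 °C. Alamar blue fluorescence 544 nm ex/590 nm em; IC50 and IC90 from percent growth vs concentration curves.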

[2] = test system: LLC-PK1; assay: Cytotoxicity against LLC-PK1 cells up to 23.8 ug/mL by neutral red assay; format: cell-based, Sus scrofa; details: pig
[3] = test system: Vero; assay: Cytotoxicity against Vero cells up to 23.8 ug/mL by neutral red assay; format: cell-based; details: chlorocebus sabaeus
[4] = test system: Vero; assay: Cytotoxicity against Vero cells up to 4.76 ug/mL by neutral red assay; format: cell-based; details: chlorocebus sabaeus
[5] = test system: Mycobacterium intracellulare; assay: Antimicrobial activity against Mycobacterium intracellular; format: functional, organism-based
Summary of the method: (§1)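 Samples in DMSO serially diluted in 0.9% saline, tested in duplicate; inocula set against 0.5 McFarland standard (absorbance 630 nm) and diluted in broth to recommended levels. Growth, solvent and media controls included. Read at 630 nm, or fluorescence 544ex/590em for M. intracellulare (modified Alamar Blue), before and after incubation; IC50 from percent growth versus concentration.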

[6] = test system: Candida albicans; assay: Antifungal activity against Candida albicans; format: functional, organism-based; summary of the method: as §1
[7] = test system: LLC-PK1; assay: Cytotoxicity against LLC-PK1 cells up to 4.76 ug/mL by neutral red assay; format: cell-based, Sus scrofa; details: pig
[8] = test system: Aspergillus fumigatus; assay: Antifungal activity against Aspergillus fumigatus; format: functional, organism-based; summary of the method: as §1
[9] = test system: Plasmodium falciparum; assay: Antimalarial activity against Plasmodium falciparum W2; format: functional, organism-based
Summary of the method: (§2)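 P. falciparum-infected erythrocytes at 2% parasitemia, 2% hematocrit in RPMI 1640 with 10% human serum and 60 µg/mL amikacin, exposed to serial dilutions 72 h at 37 °C under 90% N2/5% O2/5% CO2. Parasite LDH measured with Malstat reagent then NBT/PES, stopped with 5% acetic acid, A650; IC50 from dose–response. DMSO 0.25% vehicle.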

[10] = test system: Plasmodium falciparum; assay: Antimalarial activity against Plasmodium falciparum D6; format: functional, organism-based; summary of the method: as §2
[11] = test system: Staphylococcus aureus; assay: Antibacterial activity against methicillin-resistant Staphylococcus aureus; format: functional, organism-based
Summary of the method: (§3)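 Samples in DMSO, serially diluted in 0.9% saline, tested in duplicate. Inoculum set against the 0.5 McFarland standard by absorbance at 630 nm, then diluted in broth. Growth, solvent and media controls included. Absorbance read at 630 nm before and after incubation. IC50 taken from percent growth versus concentration. Inactivity was scored at 20 µg/mL.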

[12] = test system: Cryptococcus neoformans; assay: Antifungal activity against Cryptococcus neoformans at 20 ug/mL; format: functional, organism-based
[13] = test system: Candida albicans; assay: Antifungal activity against Candida albicans at 20 ug/mL; format: functional, organism-based
[14] = test system: Vero; assay: Cytotoxicity against Vero cells by neutral red assay; format: cell-based; details: chlorocebus sabaeus
Summary of the method: (§4)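 Cells seeded 25,000/well, grown 24 h, then exposed to samples 48 h; viable cells quantified by neutral red uptake. IC50 taken from logarithmic plots of growth inhibition versus concentration; DMSO vehicle control.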

[15] = test system: Leishmania donovani; assay: Antileishmanial activity against Leishmania donovani promastigotes after 48 hrs at 40 ug/mL by Alamar blue assay; format: functional, organism-based
[16] = test system: Staphylococcus aureus; assay: Antibacterial activity against methicillin-resistant Staphylococcus aureus at 20 ug/mL; format: functional, organism-based; summary of the method: as §3
[17] = test system: LLC-PK1; assay: Cytotoxicity against LLC-PK1 cells by neutral red assay; format: cell-based; details: Sus scrofa; summary of the method: as §4
[18] = test system: Cryptococcus neoformans; assay: Antifungal activity against Cryptococcus neoformans; format: functional, organism-based; summary of the method: as §1

Row | SMILES | IC50 [1] [µg/mL] | IC90 [1] [µg/mL] | Activity [5] | Activity [8] | Activity [9] | Activity [10] | Activity [16] | other results
1 | CC(C)CCOc1cc(O)c(C(=O)CC(C)C)c(O)c1C(=O)CC(C)C | 24 (≈ 65.8 µM) | > 40 | – | – | – | – | – | Activity [2]: Not Active; Activity [3]: Not Active
2 | CC(C)CC(=O)c1c(O)c(C=O)c(O)c(C=O)c1O [JENSENONE] | 19 (≈ 71.4 µM) | 35 (≈ 131 µM) | inactive | inactive | inactive | inactive | – | Activity [4]: Not Active; IC50 [6]: 5.5 µg/mL (≈ 20.7 µM); Activity [7]: Not Active; IC50 [11]: 20 µg/mL (≈ 75.1 µM); Activity [12]: inactive
3 | CC(=O)c1c(O)cc(O)c(C=O)c1O | – | – | inactive | inactive | inactive | inactive | inactive | Activity [13]: inactive; IC50 [14]: 17.5 µg/mL (≈ 89.2 µM); Activity [15]: inactive; IC50 [17]: 10 µg/mL (≈ 51 µM); Activity [12]: inactive
4 | CC(=O)c1c(O)cc(OCCC(C)C)c(C(C)=O)c1O | 40 (≈ 143 µM) | > 40 | – | – | – | – | – | Activity [2]: Not Active; Activity [3]: Not Active
5 | CC(C)=CCc1c(O)c(C=O)c(O)c(C(=O)/C(C)=C/O)c1O | – | > 40 | inactive | inactive | inactive | inactive | inactive | Activity [13]: inactive; IC50 [14]: 19 µg/mL (≈ 62 µM); IC50 [17]: 14.5 µg/mL (≈ 47.3 µM); Activity [12]: inactive
6 | CC(=O)c1c(O)cc(OCCC(C)C)c(C=O)c1O | 7.8 (≈ 29.3 µM) | > 40 | – | – | – | – | – | Activity [2]: Not Active; Activity [3]: Not Active
7 | C[C@@H]1[C@H](O)[C@@H](C)/C=C/C=C/C=C/C=C/C=C/C=C/C=C/[C@H](O[C@@H]2O[C@H](C)[C@@H](O)[C@H](N)[C@@H]2O)C[C@@H]2O[C@](O)(C[C@@H](O)C[C@@H](O)[C@H](O)CC[C@@H](O)C[C@@H](O)CC(=O)O[C@H]1C)C[C@H](O)[C@H]2C(=O)O [AMPHOTERICIN B] | 0.32 (≈ 0.346 µM) | 0.9 (≈ 0.974 µM) | inactive | inactive | – | – | – | IC50 [18]: 0.7 µg/mL (≈ 0.758 µM); IC50 [6]: 0.3 µg/mL (≈ 0.325 µM)
8 | CC(=O)c1c(O)c(C)c(O)c(C=O)c1O | – | – | inactive | inactive | inactive | inactive | inactive | Activity [4]: Not Active; Activity [15]: inactive; IC50 [6]: 15 µg/mL (≈ 71.4 µM); Activity [7]: Not Active; Activity [12]: inactive
9 | CC(=O)c1c(O)cc(O)c(C(C)=O)c1O | 27 (≈ 128 µM) | > 40 | inactive | inactive | inactive | inactive | inactive | Activity [13]: inactive; IC50 [14]: 12 µg/mL (≈ 57.1 µM); IC50 [17]: 11 µg/mL (≈ 52.3 µM); Activity [12]: inactive
10 | C=CCOc1cc(O)c(C(C)=O)c(O)c1C(C)=O | – | – | – | – | – | – | – | Activity [15]: inactive; Activity [2]: Not Active; Activity [3]: Not Active
11 | C=CCOc1cc(O)c(C(C)=O)c(O)c1C=O | – | – | – | – | – | – | – | Activity [15]: inactive; Activity [2]: Not Active; Activity [3]: Not Active
12 | Cc1c(O)c(C=O)c(O)c(C(=O)CC(C)C)c1O [GRANDINOL] | 21 (≈ 83.2 µM) | 39 (≈ 155 µM) | inactive | inactive | inactive | inactive | – | IC50 [14]: 8 µg/mL (≈ 31.7 µM); IC50 [18]: 10 µg/mL (≈ 39.6 µM); IC50 [6]: 10 µg/mL (≈ 39.6 µM); IC50 [17]: 7 µg/mL (≈ 27.7 µM); IC50 [11]: 8 µg/mL (≈ 31.7 µM)
13 | C=CCOc1cc(O)c(C(=O)CC(C)C)c(O)c1C(=O)CC(C)C | 14 (≈ 41.9 µM) | 36 (≈ 108 µM) | – | – | – | – | – | Activity [2]: Not Active; Activity [3]: Not Active
14 | CC(C)CCOc1cc(O)c(CCC(C)C)c(O)c1C=O | 10 (≈ 34 µM) | 36 (≈ 122 µM) | – | – | – | – | – | IC50 [14]: 4.6 µg/mL (≈ 15.6 µM); IC50 [17]: 11.5 µg/mL (≈ 39.1 µM)
15 | CCN(CC)CCCC(C)Nc1ccnc2cc(Cl)ccc12 (configuration not stated) | – | – | inactive | inactive | – | – | – | –
16 | C[C@@H]1CC[C@H]2[C@@H](C)C(=O)O[C@@H]3O[C@@]4(C)CC[C@@H]1[C@]32OO4 | – | – | inactive | inactive | – | – | – | –
17 | C/C(=C\O)C(=O)c1c(O)cc(O)c(C=O)c1O | 29 (≈ 122 µM) | > 40 | inactive | inactive | inactive | inactive | inactive | IC50 [18]: 2.5 µg/mL (≈ 10.5 µM); IC50 [6]: 2 µg/mL (≈ 8.4 µM); Activity [2]: Not Active; Activity [3]: Not Active
18 | N=C(N)c1ccc(OCCCCCOc2ccc(C(=N)N)cc2)cc1 [PENTAMIDINE] | 1.5 (≈ 4.41 µM) | 4.9 (≈ 14.4 µM) | inactive | inactive | – | – | – | –
19 | CC(C)CCOc1cc(O)c(C(=O)CC(C)C)c(O)c1C=O | 4.2 (≈ 13.6 µM) | > 40 | – | – | – | – | – | Activity [2]: Not Active; Activity [3]: Not Active
20 | O=C(O)c1cn(C2CC2)c2cc(N3CCNCC3)c(F)cc2c1=O | – | – | inactive | inactive | – | – | – | –
21 | C=CCOc1cc(O)c(C(=O)CC(C)C)c(O)c1C=O | 5.3 (≈ 19 µM) | 31 (≈ 111 µM) | – | – | – | – | – | IC50 [14]: 17 µg/mL (≈ 61.1 µM); IC50 [17]: 9 µg/mL (≈ 32.3 µM)
22 | CCC(=O)c1c(O)cc(O)c(C=O)c1O | – | – | inactive | inactive | inactive | inactive | inactive | Activity [13]: inactive; IC50 [14]: 18 µg/mL (≈ 85.6 µM); IC50 [18]: 15 µg/mL (≈ 71.4 µM); Activity [15]: inactive; IC50 [17]: 11 µg/mL (≈ 52.3 µM)
23 | CC(C)CC(=O)c1c(O)cc(O)c(C=O)c1O | 27 (≈ 113 µM) | 40 (≈ 168 µM) | inactive | inactive | inactive | inactive | inactive | Activity [13]: inactive; IC50 [14]: 14 µg/mL (≈ 58.8 µM); IC50 [17]: 9.5 µg/mL (≈ 39.9 µM); Activity [12]: inactive
24 | CCC(=O)c1c(O)c(C)c(O)c(C=O)c1O | – | – | inactive | inactive | inactive | inactive | inactive | Activity [4]: Not Active; IC50 [18]: 20 µg/mL (≈ 89.2 µM); Activity [15]: inactive; IC50 [6]: 5 µg/mL (≈ 22.3 µM); Activity [7]: Not Active
25 | Cc1c(O)c(C=O)c(O)c(C=O)c1O | – | – | inactive | inactive | inactive | inactive | inactive | Activity [13]: inactive; Activity [4]: Not Active; Activity [15]: inactive; Activity [7]: Not Active; Activity [12]: inactive
26 | COc1cccc2c1C(=O)c1c(O)c3c(c(O)c1C2=O)C[C@@](O)(C(=O)CO)C[C@@H]3O[C@H]1C[C@H](N)[C@H](O)[C@H](C)O1 | – | – | inactive | inactive | – | – | – | –
27 | CC(C)CCc1c(O)c(C=O)c(O)c(C=O)c1O | – | – | inactive | inactive | inactive | inactive | inactive | Activity [13]: inactive; Activity [4]: Not Active; Activity [15]: inactive; Activity [7]: Not Active; Activity [12]: inactive
